# Data from ChEMBL document CHEMBL1811914, “Bioactive compounds from the aerial parts of Brachystemma calycinum and structural revision of an octacyclopeptide” (J Nat Prod, 2011).
# The source made the active and inactive calls. The rule behind the calls is not given here. Where a SMILES comes first, the peptide text is derived from it.
# How the values were obtained:
# [1] = system: CRL-2573; experiment: Antioxidant activity against high glucose-induced intracellular ROS production in rat CRL-2573 cells assessed as carboxymethyl-H2-dichlorofluorescein diacetate conversion to 2',7'-dichlorofluorescein at 1 to 10 uM preincubated for 1 hr prior to high glucose challenge by flow cytometer; type: functional, cell-based
# In short: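 Rat mesangial cells cultured and growth-arrested as for secretion assays. Exposed to 5.6 mM (normal) or 25 mM (high) D-glucose for up to 24 h, with or without compound preincubation. Intracellular ROS then measured.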
# [2] = system: CRL-2573; experiment: Antioxidant activity against high glucose-induced intracellular superoxide ion production in rat CRL-2573 cells at 1 to 10 uM measured every minute for 30 mins by lucigenin-enhanced chemiluminescence assay in presence of NADPH; type: functional, cell-based
# In short: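 Homogenates of cultured rat mesangial cells (100 μg/well) assayed by lucigenin-enhanced chemiluminescence. Dark-adapted lucigenin (5 μM) with or without NADPH (100 μM) added immediately before reading. Signal recorded every minute for 30 min.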
# [3] = system: RAW264.7; experiment: Inhibition of LPS-induced nitric oxide production in […] cells at 25 uM; type: functional, cell-based
# [4] = system: CRL-2573; experiment: Inhibition of high glucose-induced CCL2 secretion in rat CRL-2573 cells at 10 uM after 24 hrs by ELISA; type: functional, cell-based
# In short: (§1)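 Rat mesangial cells (CRL-2573) grown in DMEM with 5.6 mM D-glucose (pH 7.4), 20% FCS, penicillin/streptomycin, 10 mM HEPES. At 80% confluence, growth arrested in 0.5% FCS for 24 h. Pretreated 1 h with compound (1 or 10 μM), then high glucose 24 h. Supernatant analyte quantified by sandwich ELISA, normalized to total cell protein (BCA).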
# [5] = system: CRL-2573; experiment: Inhibition of high glucose-induced IL-6 secretion in rat CRL-2573 cells at 10 uM after 24 hrs by ELISA; type: functional, cell-based; in short: as §1
# [6] = system: CRL-2573; experiment: Inhibition of high glucose-induced collagen-4 secretion in rat CRL-2573 cells at 10 uM after 24 hrs by ELISA; type: functional, cell-based; in short: as §1
# [7] = system: CRL-2573; experiment: Inhibition of high glucose-induced collagen-1 secretion in rat CRL-2573 cells at 10 uM after 24 hrs by ELISA; type: functional, cell-based; in short: as §1
# [8] = Cytotoxicity in rat CRL-2573 cells at 10 uM after 24 hrs by trypan blue exclusion assay; type: cell-based; conditions: crl-2573, 24 h
SMILES,Activity [1],Activity [2],inhibition [3],inhibition [4],inhibition [5],inhibition [6],inhibition [7],Activity [8]
"CC(C)C[C@@H]1NC(=O)CNC(=O)[C@H](C)NC(=O)[C@@H]2CCCN2C(=O)[C@@H]2CCCN2C(=O)[C@H](Cc2ccccc2)NC(=O)[C@H]([C@@H](C)O)NC(=O)[C@H](C)NC1=O (HELM PEPTIDE1{A.G.L.A.T.F.P.P}$PEPTIDE1,PEPTIDE1,1:R1-8:R2$$$V2.0)",Active,Active,inactive,Active,Active,Active,Active,Non-toxic
COC1CCC(=O)N1[C@@H]1C=C(COC(=O)c2ccc[nH]2)CO1 (some centres undefined),,,,Active,Active,Active,,
"CC(C)C[C@@H]1NC(=O)CNC(=O)[C@H](C(C)C)NC(=O)[C@@H]2CCCN2C(=O)[C@H](Cc2ccccc2)NC(=O)[C@H]([C@@H](C)O)NC(=O)[C@@H]2CCCN2C(=O)[C@H]([C@@H](C)O)NC1=O (HELM PEPTIDE1{F.P.V.G.L.T.P.T}$PEPTIDE1,PEPTIDE1,1:R1-8:R2$$$V2.0)",,,,Active,Active,Active,,
